Experiment [1] deals with T1, Bacterial 70S ribosome (Bacteria) (UniProt P0A7V0+P60723+P0AG67+P0A7R5+P0A7R9+P0A7S3+P0A7S9+P0AG59+P0ADZ4+P0A7T3+P0AG63+P0A7T7+P0A7U3+P0A7U7+P68679+P0A7V3+P0A7V8+P0A7W1+P02358+P02359+P0A7W7+P0A7X3+P0A7J3+P0A7J7+P0AA10+P0ADY3+P02413+P0ADY7+P0AG44+P0C018+P0A7K6+P0A7L0+P0A7L3+P0AG48+P61175+P0ADZ0+P60624+P68919+P0A7L8+P0A7M2+P0A7M6+P60422+P0AG51+P0A7N1+P0A7M9+P0A7N4+P0A7N9+P0A7P5+P0A7Q1+Q2EEQ2+P0A7Q6+P60438+P62399+P0AG55+P0A7K2). As to the kind of experiment: Competitive inhibition of peptidyl transferase activity of Escherichia coli ribosome using Ac[14C]-L-Phe-tRNA/puromycin as donor/acceptor substrate assessed as acetyl[14C]phenylalanylpuromycin formation at 2 x 10^-4 M by double reciprocal plot analysis. The gist of the method:
(§1)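 E. coli washed ribosomes (2.78 A260 units) charged with 20.8 pmol Ac[14C]Phe-tRNA in 100 mM Tris-Cl pH 7.5, 100 mM NH4Cl, 15 mM Mg(OAc)2, 0.65 mM DTT, 1.2 mM GTP, FWR, poly(U), 8 min at 28 °C. Mixture then added to puromycin with or without inhibitor, 28 °C. Product measured radiometrically. Ki from double reciprocal plots; highest concentration tested 2 × 10^-4 M.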

For experiment [2], the target named is Bacterial 70S ribosome. As to the kind of experiment: Competitive inhibition of peptidyl transferase activity of Escherichia coli ribosome using Ac[14C]-L-Phe-tRNA/puromycin as donor/acceptor substrate assessed as acetyl[14C]phenylalanylpuromycin formation by double reciprocal plot analysis. The method, boiled down: as §1
For experiment [3], the target named is T1, Bacterial 70S ribosome (Bacteria). As to the kind of experiment: Competitive inhibition of peptidyl transferase activity of Escherichia coli ribosome using Ac[14C]-L-Phe-tRNA/puromycin as donor/acceptor substrate assessed as acetyl[14C]phenylalanylpuromycin formation at 10^-6 M preincubated for 15 mins prior to puromycin addition. The method, boiled down:
(§2)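 Ribosomes charged with Ac[14C]-L-Phe-tRNA as in the binding step (poly(U), GTP, FWR, Mg2+, 8 min, 28 °C). The charged mixture was preincubated with 10^-6 M inhibitor for 15 min at 28 °C before adding 10^-4 M puromycin. Ac[14C]Phe-puromycin formation was followed over time at 28 °C.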

Experiment [4] has the same target. As to the kind of experiment: Competitive inhibition of peptidyl transferase activity of Escherichia coli ribosome using Ac[14C]-L-Phe-tRNA/puromycin as donor/acceptor substrate assessed as acetyl[14C]phenylalanylpuromycin formation incubated with donor substrate/enzyme prior to puromycin addition. The gist of the method:
as §2

Experiment [5] addresses Bacterial 70S ribosome. As to the kind of experiment: Competitive inhibition of peptidyl transferase activity of Escherichia coli ribosome using Ac[14C]-L-Phe-tRNA/puromycin as donor/acceptor substrate assessed as acetyl[14C]phenylalanylpuromycin formation by Dixon plot analysis.

Molecules are shown by their SMILES. Activity calls are given as the source filed them. No cut-off for these calls is given here.

The Ki is a measure of affinity in units of concentration, obtained from inhibition or displacement.

As for `CCCSC[C@@H](CO)NC(=O)/C=C/c1c(C)[nH]c(=O)[nH]c1=O`, the inhibition result in experiment [1] was “inactive”.

For `CSC[S@@+]([O-])CC(CO)NC(=O)/C=C/c1c(C)[nH]c(=O)[nH]c1=O` (stereo partly specified) [SPARSOMYCIN], on Bacterial 70S ribosome [2], the inhibitory constant (Ki) is 0.5 µM. Moreover, the inhibition result in experiment [3] is “Active”.

In the case of `CSCSCC(CO)NC(=O)/C=C/c1c(C)nc(O)nc1O` (racemic), at Bacterial 70S ribosome [2], the Ki is 1.09 µM. Moreover, the inhibition entry in experiment [4] is “Active”.

Consider `Cc1[nH]c(=O)[nH]c(=O)c1/C=C/C(=O)NC(CO)CSCc1ccccc1` (racemic), for which the Ki on Bacterial 70S ribosome [2] is 1.21 µM.

In the case of `CCCSCC(CO)NC(=O)/C=C/c1c(C)[nH]c(=O)[nH]c1=O` (racemic), the inhibition constant Ki at Bacterial 70S ribosome [2] and on Bacterial 70S ribosome [5] was 2 µM in each case.

As to `CCCSC[C@H](CO)NC(=O)/C=C/c1c(C)[nH]c(=O)[nH]c1=O`, the Ki at Bacterial 70S ribosome [2] came to 1.1 µM.

Regarding `Cc1[nH]c(=O)[nH]c(=O)c1/C=C/C(=O)NC(C)CO` (racemic), the inhibition result in experiment [1] is “inactive”.

As to `CCCCCC(CO)NC(=O)/C=C/c1c(C)[nH]c(=O)[nH]c1=O` (racemic), the inhibition constant Ki at Bacterial 70S ribosome [2] amounted to 2.3 µM.

Source of the values: ChEMBL document CHEMBL3244100, “Effect of sparsomycin analogues on the puromycin-peptidyl transferase reaction on ribosomes” (J Med Chem, 1978).
